Data as given in ChEMBL document CHEMBL4765350, “Receptor-interacting protein kinase 2 (RIPK2) and nucleotide-binding oligomerization domain (NOD) cell signaling inhibitors based on a 3,5-diphenyl-2-aminopyridine scaffold” (Eur J Med Chem, 2020).
Calls of active or inactive are those of the source. No cut-off for these calls is given here.

What was measured:
[1] = biological target: T1, Activin receptor type-1 (Homo sapiens, UniProt Q04771); test: Inhibition of human ALK2 using casein as substrate in presence of 10 uM [gamma33P] ATP by kinase assay
T1 sequence (Q04771 whole entry): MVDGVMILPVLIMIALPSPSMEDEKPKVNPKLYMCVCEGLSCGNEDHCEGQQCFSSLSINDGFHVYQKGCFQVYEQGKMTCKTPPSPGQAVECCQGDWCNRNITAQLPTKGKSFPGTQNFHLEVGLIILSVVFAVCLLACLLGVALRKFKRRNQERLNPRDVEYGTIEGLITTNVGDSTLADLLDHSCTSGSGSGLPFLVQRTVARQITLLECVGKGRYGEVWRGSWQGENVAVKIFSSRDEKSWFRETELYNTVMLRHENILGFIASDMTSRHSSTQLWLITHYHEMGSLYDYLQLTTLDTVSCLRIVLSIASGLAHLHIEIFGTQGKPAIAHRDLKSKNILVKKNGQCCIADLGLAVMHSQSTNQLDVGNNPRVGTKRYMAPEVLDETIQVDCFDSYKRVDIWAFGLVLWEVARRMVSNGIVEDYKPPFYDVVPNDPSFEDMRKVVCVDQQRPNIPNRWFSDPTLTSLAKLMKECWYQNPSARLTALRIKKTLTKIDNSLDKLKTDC

[2] = biological target: T2, Receptor-interacting serine/threonine-protein kinase 2 (Homo sapiens, UniProt O43353); test: Inhibition of recombinant human RIPK2 incubated for 2 hr by ADP-Glo assay
Outline: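 IC50 values reported as the mean of two or three determinations ± standard deviation.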

[3] = biological target: T3, Activin receptor type-1 (Homo sapiens) (UniProt Q04771); test: Inhibition of human ALK2 using casein as substrate at 10 uM in presence of 10 uM [gamma33P] ATP by kinase assay
T3 sequence (whole entry): T1 sequence (Q04771 whole entry)

[4] = biological target: Nucleotide-binding oligomerization domain-containing protein 2 (Homo sapiens) (UniProt Q9HC29); test: Inhibition of human NOD2 expressed in HEK293 cells coexpressing NFkappaB-SEAP reporter at 10 uM measured after 7 to 9 hrs by HEKBIue reporter assay; type: cell-based; settings: time 7-9 hrs
[5] = biological target: T2, Receptor-interacting serine/threonine-protein kinase 2; test: Inhibition of recombinant human RIPK2 at 10 uM incubated for 2 hr by ADP-Glo assay
[6] = Permeability of the compound by PAMPA; type: ADME
[7] = Stability in mouse liver microsomes assessed as half life; type: ADME, Microsome
[8] = Clearance in C57BL/6 mouse at 10 mg/kg, ip by LC-MS/MS analysis; type: ADME, organism-based; settings: in vivo
Outline: (§1)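 Single 10 mg/kg intraperitoneal dose formulated in 6% Captisol in water, given to 8-week-old female C57BL/6 mice, n = 5 mice per group; plasma concentrations followed over time to derive PK parameters.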

[9] = AUC in C57BL/6 mouse at 10 mg/kg, ip by LC-MS/MS analysis; type: ADME, organism-based; design: dose 10 mg/kg; settings: in vivo; outline: as §1
[10] = Aqueous solubility of compound in PBS buffer at pH 7.4; type: physicochemical
Outline: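 Solubility measured in PBS buffer at pH 7.4.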

[11] = Stability in mouse liver microsomes assessed as intrinsic clearance; type: ADME, Microsome

Chain of Nucleotide-binding oligomerization domain-containing protein 2 (Homo sapiens) (Q9HC29 whole entry, the tested form may be a part): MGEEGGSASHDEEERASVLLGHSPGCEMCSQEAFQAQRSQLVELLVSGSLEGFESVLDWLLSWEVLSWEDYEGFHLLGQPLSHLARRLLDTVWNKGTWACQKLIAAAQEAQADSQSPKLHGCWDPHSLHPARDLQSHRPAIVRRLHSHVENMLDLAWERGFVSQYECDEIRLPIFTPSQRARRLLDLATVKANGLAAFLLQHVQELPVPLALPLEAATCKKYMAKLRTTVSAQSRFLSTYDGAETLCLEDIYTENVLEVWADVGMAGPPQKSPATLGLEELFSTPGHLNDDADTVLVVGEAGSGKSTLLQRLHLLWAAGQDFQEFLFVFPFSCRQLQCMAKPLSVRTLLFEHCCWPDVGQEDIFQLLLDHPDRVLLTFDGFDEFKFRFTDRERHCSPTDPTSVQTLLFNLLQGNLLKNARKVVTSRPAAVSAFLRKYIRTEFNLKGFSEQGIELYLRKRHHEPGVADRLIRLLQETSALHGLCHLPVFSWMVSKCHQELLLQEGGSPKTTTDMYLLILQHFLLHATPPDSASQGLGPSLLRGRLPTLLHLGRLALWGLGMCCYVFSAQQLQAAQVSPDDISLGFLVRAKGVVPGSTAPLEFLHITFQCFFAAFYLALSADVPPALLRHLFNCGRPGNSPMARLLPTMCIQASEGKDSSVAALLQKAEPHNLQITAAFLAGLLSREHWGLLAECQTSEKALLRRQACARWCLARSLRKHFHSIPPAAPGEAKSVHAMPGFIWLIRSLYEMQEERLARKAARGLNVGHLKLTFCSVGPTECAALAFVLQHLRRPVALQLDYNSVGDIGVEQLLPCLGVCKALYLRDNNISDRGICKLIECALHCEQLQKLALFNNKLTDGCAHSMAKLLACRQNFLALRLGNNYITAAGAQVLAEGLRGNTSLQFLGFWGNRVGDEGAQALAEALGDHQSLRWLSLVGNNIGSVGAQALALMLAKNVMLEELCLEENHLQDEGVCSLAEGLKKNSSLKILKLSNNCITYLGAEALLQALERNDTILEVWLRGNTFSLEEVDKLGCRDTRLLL
T2 sequence (O43353 whole entry): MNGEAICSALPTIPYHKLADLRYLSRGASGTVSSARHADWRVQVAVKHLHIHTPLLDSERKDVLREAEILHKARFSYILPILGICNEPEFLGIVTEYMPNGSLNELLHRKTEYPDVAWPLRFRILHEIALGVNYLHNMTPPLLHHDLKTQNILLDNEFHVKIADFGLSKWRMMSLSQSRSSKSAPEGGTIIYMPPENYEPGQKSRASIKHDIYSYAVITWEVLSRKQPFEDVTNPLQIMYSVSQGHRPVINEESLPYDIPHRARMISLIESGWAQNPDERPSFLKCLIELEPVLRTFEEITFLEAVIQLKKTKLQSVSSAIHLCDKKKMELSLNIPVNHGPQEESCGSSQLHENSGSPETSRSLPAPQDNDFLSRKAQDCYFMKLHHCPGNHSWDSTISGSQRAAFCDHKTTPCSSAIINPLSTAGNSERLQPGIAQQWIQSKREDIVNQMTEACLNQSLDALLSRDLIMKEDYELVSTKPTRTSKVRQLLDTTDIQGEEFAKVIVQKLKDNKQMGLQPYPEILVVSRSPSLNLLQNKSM

| SMILES | IC50 [1] [nM] | IC50 [2] [nM] | inhibition [3] | also measured |
| --- | --- | --- | --- | --- |
| CCCS(=O)(=O)Nc1cc(OC)cc(-c2cc(-c3ccc(N4CCNCC4)cc3)cnc2C)c1 | 108 | 164 |  |  |
| CCCS(=O)(=O)N1CCc2ccc(-c3cc(-c4ccc(N5CCNCC5)cc4)cnc3N)cc21 |  | 185 | inactive |  |
| CCCS(=O)(=O)N1CCOc2ccc(-c3cc(-c4ccc(N5CCNCC5)cc4)cnc3N)cc21 |  | 78 | inactive |  |
| CCCS(=O)(=O)Nc1cc(-c2cncc(-c3ccc(N4CCNCC4)cc3)c2)cc(F)c1OC |  | 27 |  |  |
| CCOc1cc(NS(=O)(=O)C(C)C)cc(-c2cc(-c3ccc(N4CCNCC4)cc3)cnc2N)c1 | 299 | 21 |  |  |
| CCCS(=O)(=O)Nc1cc(-c2cc(-c3ccc(N4CCNCC4)cc3)cnc2N)cc(OCC)c1OC |  |  | inactive | inhibition [4]: inactive; inhibition [5]: inactive |
| CCCS(=O)(=O)Nc1cc(OC)cc(-c2cc(-c3ccc(N4CCNCC4)cc3)cnc2N)c1 | 9 | 14 |  |  |
| CCCS(=O)(=O)NCc1cc(-c2cc(-c3ccc(N4CCNCC4)cc3)cnc2N)ccc1OC | 145 | 99 |  |  |
| CCCS(=O)(=O)Nc1cc(-c2cc(-c3ccc(N4CCNCC4)cc3)cnc2N)cc(OC)c1C | 355 |  |  | inhibition [5]: inactive |
| CCCS(=O)(=O)Nc1cc(-c2cc(-c3cccc(N4CCNCC4)c3)cnc2N)cc(F)c1OC | 522 | 11 |  |  |
| CCCS(=O)(=O)Nc1cc(-c2cc(-c3ccc(N4CCNCC4)cc3)cnc2N)cc(C)c1OC | 395 | 41 |  |  |
| CCCS(=O)(=O)Nc1cc(-c2cc(-c3ccc(N4CCNCC4)cc3)cnc2N)cc(F)c1OC | 348 | 16 |  | permeability [6]: 2.9 10^-6 cm/s; t1/2 [7]: 25.6 min; CL/F [8]: 59.7 mL/min/kg; AUC [9]: 2920 ng·h/mL; solubility [10]: >= 100 uM; CLint [11]: 27 µL/min/mg |
| CC(C)Oc1cc(NS(=O)(=O)C(C)C)cc(-c2cc(-c3ccc(N4CCNCC4)cc3)cnc2N)c1 |  | 18 | inactive |  |
| CCCS(=O)(=O)Nc1cc(-c2cc(-c3ccc(N4CCNCC4)cc3)cnc2N)cc(Cl)c1OC | 202 | 21 |  |  |
| CCCS(=O)(=O)Nc1cc(-c2cc(-c3ccc(N4CCNCC4)cc3)cnc2N)ccc1C | 2120 | 102 |  |  |
| CCCS(=O)(=O)Nc1cc(-c2cc(-c3ccc(N4CCNCC4)cc3)cnc2N)cc(OC)c1OC | 57 |  |  |  |

| SMILES | IC50 [1] [nM] | IC50 [2] [nM] | inhibition [3] | also measured |
| --- | --- | --- | --- | --- |
| CCCS(=O)(=O)Nc1cc(-c2cc(-c3ccc(N4CCNCC4)cc3)cnc2N)cc2c1OCCO2 |  | 520 | inactive |  |
| CCCS(=O)(=O)Nc1cc(-c2cc(-c3ccc(N4CCNCC4)cc3)cnc2N)ccc1O | 387 |  |  |  |
| CCCS(=O)(=O)Nc1cc(-c2cc(-c3ccccc3S(C)(=O)=O)cnc2N)ccc1OC |  |  | inactive | inhibition [4]: inactive; inhibition [5]: inactive |
| CCCS(=O)(=O)Nc1cc(-c2cc(-c3ccc(S(C)(=O)=O)cc3)cnc2N)ccc1OC |  | 264 | inactive | inhibition [4]: inactive |
| CCCS(=O)(=O)Nc1ccc(-c2cc(-c3ccc(N4CCNCC4)cc3)cnc2C)cc1OC |  |  | inactive | inhibition [5]: inactive |
| CCCS(=O)(=O)Nc1cc(-c2cc(-c3cccc(S(C)(=O)=O)c3)cnc2N)ccc1OC |  | 103 | inactive |  |
| COc1cc(NS(=O)(=O)c2ccccc2)cc(-c2cc(-c3ccc(N4CCNCC4)cc3)cnc2N)c1 | 5 | 23 |  |  |
| CCS(=O)(=O)Nc1cc(OC)cc(-c2cc(-c3ccc(N4CCNCC4)cc3)cnc2C)c1 | 86 | 127 |  |  |
| COc1cc(NS(=O)(=O)C(C)C)cc(-c2cc(-c3ccc(N4CCNCC4)cc3)cnc2N)c1 | 11 | 13 |  |  |
| COc1cc(NS(=O)(=O)C(C)C)cc(-c2cc(-c3ccc(N4CCNCC4)cc3)cnc2C)c1 | 239 | 76 |  |  |
| COc1cc(-c2cc(-c3ccc(N4CCNCC4)cc3)cnc2N)cc(F)c1OC | 29 |  |  |  |
| CCCS(=O)(=O)Nc1cc(-c2cc(-c3ccc(N4CCNCC4)cc3)cnc2C)cc(F)c1OC |  |  | inactive |  |
| COc1cc(NS(C)(=O)=O)cc(-c2cc(-c3ccc(N4CCNCC4)cc3)cnc2N)c1 | 5 | 51 |  |  |
| COc1cc(NS(C)(=O)=O)cc(-c2cc(-c3ccc(N4CCNCC4)cc3)cnc2C)c1 | 31 | 296 |  |  |
| COc1cc(-c2cc(-c3ccc(N4CCNCC4)cc3)cnc2C)cc(OC)c1OC |  | 100 |  | inhibition [4]: inactive |
| CCCS(=O)(=O)Nc1cc(-c2cc(-c3ccc(N4CCNCC4)cc3)cnc2N)ccc1OC | 3540 | 32 |  |  |
